Compounds with a hit are over-represented: about 2.3% of the library has one in this group of screens.
ADAM10 inh: inhibitors of human ADAM10. inhibition, % at 7 µM. 370,000 compounds, 0.62% hits. recombinant ADAM10, EDANS/DABCYL FRET peptide cleavage, 3 h. O14672;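 active = inhibition above a per-campaign cutoff equal to the mean of compounds falling between control-based bounds plus 3 SD, cut at about 20% in these data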;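 also: 0% = DMSO wells while the 100% control is not disclosed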
DDE Tn7 FP inh: disrupts Tn7 cyclic peptide binding to fibrin D-Dimer-E complex; P02675; FP displacement of FITC-Tn7 peptide from fibrin DD(E); 0% = median of compound wells per plate; inhibition, % at 8.3 µM; 370,000 compounds, 0.13% hits; AID 720508;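 active = inhibition above the mean of compounds falling within the control limits plus 3 SD of them, cut at about 14% in these data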;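 also: 0% = plate median of compound wells and 100% = 10 µM Aha-Tn7 peptide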
Target sequence (P02675 whole entry, looked up): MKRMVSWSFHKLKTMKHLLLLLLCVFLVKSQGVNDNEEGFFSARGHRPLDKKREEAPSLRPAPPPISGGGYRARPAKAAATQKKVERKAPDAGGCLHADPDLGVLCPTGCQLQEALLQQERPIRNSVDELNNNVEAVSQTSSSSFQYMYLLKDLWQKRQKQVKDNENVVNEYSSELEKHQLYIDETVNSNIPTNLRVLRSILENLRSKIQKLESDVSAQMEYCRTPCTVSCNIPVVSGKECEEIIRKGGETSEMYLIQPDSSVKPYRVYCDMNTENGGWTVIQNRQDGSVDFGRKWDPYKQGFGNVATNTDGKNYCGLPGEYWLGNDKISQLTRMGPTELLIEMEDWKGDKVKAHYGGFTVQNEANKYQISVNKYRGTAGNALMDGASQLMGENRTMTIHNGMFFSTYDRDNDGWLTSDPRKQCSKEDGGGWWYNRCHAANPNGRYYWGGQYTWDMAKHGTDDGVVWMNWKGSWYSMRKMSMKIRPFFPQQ
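Assay system: Human clot-derived fibrin DD(E) complex | Buffer or medium: Tris/NaCl/CaCl2 buffer, pH 7.8 | Repeats: One replicate per compound | Benchmarks: Aha-Tn7 high control | Measure: % inhibition scaled between sample-field median and high-control FP | Schedule: 10 min plus 3 h, room temperature | Signal: Fluorescence polarization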
ADAM17 inh: inhibits human ADAM17; P78536; recombinant ADAM17, EDANS/DABCYL FRET peptide cleavage; inhibition, % at 6.95 µM; 370,000 compounds, 0.83% hits;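 active = inhibition above the mean of compounds lying between control limits plus 3 SD, set per campaign, cut at about 8.5% in these data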;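 also: 0% = DMSO-only wells as the low control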
PLCb3 inh: PLC-beta3 (human) inhibition, primary screen. Purified PLC-beta3, fluorogenic substrate, fluorescence. 370,000 compounds, 0.18% hits. inhibition, % at 12.2 µM. AID 720704; in the data active = inhibition above about 11%;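 also: 0% = median of compound wells on plate and 100% = full blocker control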
PLC-gamma1 inh: inhibitors of human phospholipase C gamma1; P19174; purified PLC-gamma1, fluorogenic substrate, fluorescence; inhibition, % at 12.2 µM; 370,000 compounds, 0.84% hits; in the data active = inhibition above about 9.5%
Tn6 DDE FP: DD(E)-Tn6 binding inhibition, primary FP screen; P02675; Fibrin DD(E) TRITC-Tn6 fluorescence polarization displacement; inhibition, % at 8.3 µM; 370,000 compounds, 0.21% hits;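 active = inhibition above a per-campaign cutoff: mean of compounds within control limits plus 3 SD, cut at about 15% in these data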;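 also: 0% = median of all compound wells on the plate and 100% = blocking peptide control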
* hit, by the source's call; + = active, no number.

SMILES | ADAM10 inh | DDE Tn7 FP inh | ADAM17 inh | PLCb3 inh | PLC-gamma1 inh | Tn6 DDE FP
COc1ccc(Cl)cc1Cn1c(C)c(C(=O)NCc2cccc(Cl)c2)sc1=O | 14.2 | 0.7 | 10.3* | -0.7 | 1.5 | -8.1
CC(Nc1nc(-c2ccc(F)cc2)cs1)c1nc2cc(Cl)c(N3CCCCC3)cc2n1CCOCCO (centres undefined) | 14.8 | -8.7 | 8.1 | -15.3 | -9.7 | -3.4
Clc1ccc(Sc2cnc3ccccc3n2)cc1 | -8.9 | -4.8 | -4.3 | -1.1 | 0.1 | 1.8
Cc1ccc(NC(=S)c2nc3ccccc3[nH]2)c(C)c1 | 5.6 | -2.5 | 8.9* | 2.2 | 6.1 | 0.7
Cc1ccc(S(=O)(=O)N2[C@@H](c3ccc(C(C)(C)C)cc3)C(C(=O)O)=CC[C@H]2c2ccc(C(C)C)cc2)cc1 | 21.9* | -2.9 | 3.6 | -3.4 | -3.9 | 6.9
O=C(N/N=C/c1cccs1)c1[nH]ncc1Br | -3.9 | 5.1 | 5.3 | 3.4 | 12.4* | -4.1
Cc1ccc(CNC(=O)c2cc(-c3ccccc3C)nn2CC2CC(c3cccnc3)=NO2)cc1 (centres undefined) | 10.3 | -2.4 | 3.1 | -8.3 | 0.5 | -5.8
N=c1c2c(-c3ccccc3)c(-c3ccccc3)n(Cc3ccccc3)c2ncn1C1CCOCC1 | -5.3 | 3.3 | -5.9 | -6.4 | 1.6 | 5.3
O=[N+]([O-])c1cc(/C=N/Nc2nc3ccccc3[nH]2)c(O)cc1O | 14.4 | 4.8 | 4.0 | 3.8 | 47.8* | -7.0
COc1ccc(C(C(=O)N(C)C2CCCC2)N(Cc2ccc(F)cc2)C(=O)c2csc3ccc(Cl)cc23)cc1OC (centres undefined) | 10.9 | 0.1 | 4.6 | -3.2 | 4.2 | -1.6
Cc1cc(C(=O)N[C@H](c2ccccc2)[C@@]2(C)C[C@@H]2[C@@H](C)C(=O)Nc2ccc3ccccc3c2)n(C)n1 | 28.1* | -0.7 | 12.7* | 6.4 | 4.2 | -4.1
CCOc1ccc(-n2c(SCC(=O)Nc3ccccc3-c3ccccc3)nnc2-c2cccs2)cc1 | 16.4 | -1.0 | 6.2 | 1.5 | 2.6 | -5.4
Cc1ccccc1NC(=O)CSc1ccc(-c2ccc(-n3cccn3)cc2)nn1 | -9.4 | -0.5 | -3.0 | 2.5 | 2.8 | -5.1
Cc1ccccc1Cn1ccc2ccc(-c3ccc4ccn(Cc5ccccc5)c4c3)cc21 | -28.4 | 1.6 | -10.4 | -91.8 | -66.2 | 5.6
CCC1CCC2(CC1)NC(=O)N(CC(=O)Nc1cccc(S(=O)(=O)N(C)c3ccccc3)c1)C2=O (centres undefined) | 12.1 | -6.8 | 8.2 | -1.9 | -0.3 | 1.8
COc1ccc(C(=O)Oc2ccc(C(=S)N3CCOCC3)cc2)cc1 | 6.7 | 4.0 | 7.3 | 8.4 | 13.0* | -2.6
CCN1C[C@@H]2[C@@H]3C(=O)N(Cc4ccccc4)C(=O)[C@@H]3[C@](C)(C1=O)N2C(=O)c1ccccc1 | 3.2 | 3.8 | -1.4 | 11.2* | 1.9 | -3.0
CCCCCn1c(=O)[nH]c2cc(C(=O)NCCCN3CCCCC3)ccc2c1=O | -104.6 | 3.1 | -32.1 | -149.4 | -117.0 | -6.2
Cc1ccccc1NS(=O)(=O)c1ccc(NC(=O)CSCc2ccc(Br)cc2)cc1 | 32.3* | -2.6 | 15.3* | -5.4 | 9.1 | 1.7
COc1cccc2c1C(=O)c1c(O)c3c(c(O)c1C2=O)C[C@@](O)(C(=O)CO)C[C@@H]3OC1CC(N)C(O)C(C)O1 (some centres undefined) | -1.7 | 12.8 | -0.6 | -99.6 | -77.5 | +
Cc1cc(C)nc(SCCN2CCCCC2)n1 | 6.8 | -1.5 | 7.0 | -9.0 | 12.6* | 6.4
CCOC(=O)C1C[C@@H](O)C=CC1=O (some centres undefined) | -0.1 | 6.0 | -3.5 | -1.4 | 1.1 | -1.2
Cn1cc(-c2csc(C(C)(O)c3cccc(F)c3)n2)cn1 (centres undefined) | -16.5 | 0.8 | -5.9 | -2.7 | 10.1* | 0.3
CCOC(=O)CSc1ccc(S(=O)(=O)N(C)C2CCCCC2)cc1[N+](=O)[O-] | 23.6* | -5.4 | 6.0 | 6.5 | 3.4 | -3.7
CCCN(C(=O)CSc1nc2c(cnn2-c2ccccc2)c(=O)[nH]1)C1CCS(=O)(=O)C1 (centres undefined) | -9.4 | -0.4 | -3.3 | -0.2 | -2.4 | 1.6
SMILES | ADAM10 inh | DDE Tn7 FP inh | ADAM17 inh | PLCb3 inh | PLC-gamma1 inh | Tn6 DDE FP
CC(C)(C)c1ccc(-c2nnc(SCC(=O)Nc3ccc4cn[nH]c4c3)n2-c2ccc(Cl)cc2)cc1 | 9.6 | -0.7 | 4.2 | 5.3 | 5.3 | 3.0
CCOc1ccc(C(=O)Nc2ccc3c(c2)OCCO3)cc1OC | -6.4 | 0.2 | -3.3 | 2.1 | 1.7 | 2.8
COC(=O)[C@]12C[C@H](CC(=O)N3CCC(c4ccccc4)CC3)C(=O)N(Cc3ccco3)C1=C[C@H](C1CCCC1)O[C@@H]2C | 12.7 | 1.9 | 6.0 | 0.8 | -3.8 | -6.3
CCOC(=O)Cn1cc(CN2C(C(=O)OC)CN(Cc3ccc(Cl)cc3)CCS2(=O)=O)nn1 (centres undefined) | 4.3 | 3.4 | 1.6 | -0.1 | 0.7 | 0.5
COC(=O)[C@@H](NC(=O)/C=C/c1ccc(OC)cc1)C(C)C | -8.2 | -7.6 | -1.2 | 0.1 | -0.2 | 0.0
COC(=O)[C@]12C[C@H](CC(=O)NCCc3ccccc3OC)C(=O)N(CCc3ccc(OC)c(OC)c3)C1=C[C@H](C1CCCC1)O[C@@H]2C | 12.7 | 4.8 | 7.9 | 1.3 | 4.1 | 2.0
CC(=O)[C@@]1(O)Cc2c(O)c3c(c(O)c2[C@H](O[C@H]2C[C@H](N)[C@H](O)[C@H](C)O2)C1)C(=O)c1ccccc1C3=O | -13.2 | 51.3* | -7.6 | -218.6 | -151.9 | 197.8*
Cc1ccccc1OCC(O)CNC1CCC(NCC(O)COc2ccccc2C)CC1 (centres undefined) | 2.3 | -4.0 | 0.8 | 7.0 | 15.5* | 1.1
O=C(/C=C/c1ccccc1)N1CCC[C@H]1CO | -3.4 | 0.7 | -3.5 | 2.5 | 0.0 | 0.1
Cn1c(SCC(=O)c2c(N)n(C)c(=O)n(C)c2=O)nnc1-c1ccccc1F | -1.6 | 6.0 | -0.9 | -2.1 | -1.2 | -3.7
CCCCNC(=O)C1=C(N)C(C(=O)Nc2ccc(C)c(S(=O)(=O)N3CCCCC3)c2)SC1=Nc1ccc(C)cc1C (centres undefined) | 39.9* | 1.0 | 15.8* | 4.7 | 5.5 | -3.6
Fc1cccc(Cl)c1Cn1ncc2ccccc21 | -1.3 | 5.3 | -2.7 | -4.0 | -1.2 | -1.6
CCCCN=C(N)NC(=O)OCc1ccccc1 | -3.6 | 0.4 | -2.2 | 5.9 | 0.0 | 2.5
COC(=O)[C@]12C[C@H](CC(=O)NCCCCc3ccccc3)C(=O)N(CCc3ccc(OC)c(OC)c3)C1=C[C@H](C(C)C)O[C@@H]2C1CC1 | 12.5 | -6.9 | 4.8 | 4.5 | 0.9 | 5.3
CCCc1nnn(S(=O)(=O)c2ccc([N+](=O)[O-])cc2)c1CCC | -8.8 | -1.0 | 5.4 | 13.2* | 11.9* | 8.1
COc1ccc2c(c1C(=O)/C=C/c1ccccc1)OC(C)(C)C=C2 | -4.5 | 2.2 | -2.5 | -6.6 | -0.7 | -7.5
O=C(c1cccc2ccccc12)N1CCC(N2CCN(c3ccccc3)CC2)CC1 | 11.2 | 4.1 | 5.8 | 4.5 | 14.6* | -5.4
O=C(NCc1cccs1)c1cc(-c2cccs2)on1 | -4.1 | 6.2 | -2.9 | 1.3 | 0.8 | 91.4*
COc1ccc(S[C@]2(C(=O)N3CCOCC3)CC(=O)N(C(=O)CCc3ccccc3)[C@@H]2c2ccc(OC)cc2)cc1 | 15.3 | -2.8 | 6.7 | 1.5 | 1.2 | -0.2
O=C(NCc1ccccc1)[C@@H]1CCCN1C(=O)[C@H]1CCCN1C(=O)c1cccs1 | -0.7 | 6.7 | 2.3 | 10.7* | -1.9 | -2.9

Screens: PubChem, The Scripps Research Institute Molecular Screening Center
